Measurements published in paper PMC9202693 (The Journal of General Physiology, 2022).
“Also recorded” adds a separate entry of the source. Like-named read-outs stand apart in the source and are kept apart here. Positions of bridges follow the written chain, without caps; N, C: chain ends. Residues, ends and D or L forms follow the SMILES beside them. No end group written: not given here.

What was measured:
[1] = tested on: hNaV1.5; assay: Selectivity, patch-clamp, hNaV1.5 in CHO cells; format: cell-based, human; details: 150 nM Cm28, 8–20 pulses (2–5 min), n ≥ 3
How it was run: (§1)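 Whole-cell Na+ currents evoked by 15-ms steps to 0 mV every 10 s. Normal Na+-based bath, pH 7.35. Pipette (mM): 10 NaCl, 105 CsF, 10 HEPES, 10 EGTA, pH 7.2. Remaining peak current fraction at 150 nM after 8–20 pulses (2–5 min); mean ± SEM, n ≥ 3. NaV1.4 was recorded in HEK293 cells stably expressing the channel.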

[2] = tested on: hHV1; assay: Selectivity, patch-clamp, hHV1 in CHO cells; format: cell-based, human; details: 150 nM Cm28, 8–20 pulses (2–5 min), n ≥ 3
How it was run: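 Whole-cell proton current measured with a 1.0-s ramp to +100 mV from Vh −60 mV every 15 s. Bath (mM): 60 Na L-aspartate, 80 MES, 5.5 glucose, 6 MgCl2, pH 7.4. Pipette (mM): 90 Na L-aspartate, 80 MES, 6 MgCl2, 3.3 glucose, pH 6.17. Remaining current fraction (peak I/I0) taken at 150 nM after 8–20 pulses; mean ± SEM, n ≥ 3.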

[3] = biological target: T1, KV1.2 (Homo sapiens, UniProt P16389); assay: Binding kinetics of Cm28 block of KV1.2; format: cell-based
How it was run: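 KV1.2 transiently transfected into CHO cells; GFP-positive cells recorded 24–36 h post-transfection by whole-cell voltage clamp. Normal bath (mM): 145 NaCl, 5 KCl, 2.5 CaCl2, 1 MgCl2, 5.5 glucose, 10 HEPES, pH 7.35. 15-ms pulses to +50 mV from Vh −120 mV every 15 s with 2 nM toxin. Normalized peak current versus time fitted single-exponentially for wash-in/wash-out (τon, τoff); kon, koff from bimolecular model.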

[4] = tested on: hNaV1.4; assay: Selectivity, patch-clamp, hNaV1.4 in human embryonic kidney 293 cells; format: cell-based; details: 150 nM Cm28, 8–20 pulses (2–5 min), n ≥ 3
How it was run: as §1

[5] = biological target: T1, KV1.2; assay: Voltage dependence of activation; format: cell-based; details: KV1.2, 2 nM Cm28
How it was run: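 CHO cells were transiently transfected with GFP-tagged hKV1.2 and recorded by whole-cell clamp 24–36 h later at 20–25°C. For G-V, 300-ms steps from −70 to +80 mV in 10 mV increments were applied, with tail currents at −120 mV normalized to the maximum. For instantaneous I-V, 200-ms ramps to +50 mV were used. Pulses were given every 15 s. Traces are three-trace averages in control and at equilibrium block.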

[6] = tested on: hKV1.1; assay: Selectivity, patch-clamp, hKV1.1 in CHO cells; format: cell-based, human
How it was run: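 hKV1.1 (KCNA1, GFP-tagged vector) transiently transfected into CHO cells with Lipofectamine; GFP-positive cells recorded 24–36 h later by whole-cell voltage clamp. Normal bath (mM): 145 NaCl, 5 KCl, 2.5 CaCl2, 1 MgCl2, 5.5 glucose, 10 HEPES, pH 7.35. Remaining current fraction = peak current with/without 150 nM toxin at equilibrium block; mean ± SEM.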

[7] = biological target: T2, KV1.3 (Homo sapiens, UniProt P22001); assay: Binding kinetics of Cm28 block of KV1.3; format: cell-based
How it was run: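 Activated human peripheral T lymphocytes (PHA-stimulated PBMCs) recorded by whole-cell voltage clamp in normal Na+-based bath, pH 7.35. 15-ms pulses to +50 mV from Vh −120 mV every 15 s. Wash-in and wash-out time courses of normalized peak current fitted with single exponentials. 1/τon and 1/τoff versus toxin concentration fitted by linear regression to give kon and koff, assuming simple bimolecular binding.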

[8] = tested on: hKV11.1 (hERG1); assay: Selectivity, patch-clamp, hKV11.1 in human embryonic kidney 293 cells; format: cell-based; details: 150 nM Cm28, 8–20 pulses (2–5 min), n ≥ 3
How it was run: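 HEK293 cells stably expressing hKV11.1. Pipette (mM): 140 KCl, 2 MgCl2, 10 HEPES, 10 EGTA, pH 7.3. Step to +20 mV (1.25 s) from Vh −80 mV, then −40 mV (2 s), every 30 s. Peak tail current I/I0 at 150 nM after 8–20 pulses; n ≥ 3.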

[9] = tested on: mKCa1.1; assay: Selectivity, patch-clamp, mKCa1.1 in human embryonic kidney 293 cells; format: cell-based; details: 150 nM Cm28, 8–20 pulses (2–5 min), n ≥ 3
How it was run: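 HEK293 cells stably expressing mKCa1.1 recorded in whole-cell mode in normal bath (145 NaCl, 5 KCl, 2.5 CaCl2, 1 MgCl2, 5.5 glucose, 10 HEPES mM, pH 7.35). Cells depolarized to +100 mV for 600 ms from Vh −100 mV. Peak I/I0 at 150 nM after 8–20 pulses (2–5 min); mean ± SEM, n ≥ 3.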

[10] = tested on: hKCa3.1; assay: Selectivity, patch-clamp, hKCa3.1 in CHO cells; format: cell-based, human; details: 150 nM Cm28, 8–20 pulses (2–5 min), n ≥ 3
How it was run: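 Whole-cell KCa3.1 currents recorded with 150-ms ramps to +50 mV from −120 mV every 10 s. Bath (mM): 145 Na L-aspartate, 5 KCl, 10 HEPES, 5.5 glucose, 2.5 CaCl2, 1 MgCl2, pH 7.4. Pipette (mM): 150 K-Asp, 5 HEPES, 8.5 CaCl2, 1.0 MgCl2, pH 7.22. Peak I/I0 at 150 nM after 8–20 pulses (2–5 min); mean ± SEM, n ≥ 3.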

[11] = tested on: hKV1.5; assay: Selectivity, patch-clamp, hKV1.5 in CHO cells; format: cell-based, human; details: 150 nM Cm28, 8–20 pulses (2–5 min), n ≥ 3
How it was run: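 Whole-cell KV1.5 currents recorded in normal bath (mM): 145 NaCl, 5 KCl, 2.5 CaCl2, 1 MgCl2, 5.5 glucose, 10 HEPES, pH 7.35. Remaining current fraction calculated as the ratio of peak currents with and without 150 nM test compound after 8–20 repeated depolarizing pulses (2–5 min). Reported as mean ± SEM, n ≥ 3.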

[12] = tested on: CD40L expression in CD4^+ TEM lymphocytes; assay: Expression of CD40L; format: cell-based, human
How it was run: (§2)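 CD4+ TEM cells were isolated from healthy-donor PBMCs by negative magnetic selection and held at 1 × 10^6 cells/ml in RPMI 1640 with 10% FBS. They were pre-incubated 30 min with test peptide, then stimulated 24 h at 37°C on plate-bound anti-CD3 (OKT3, 1 µg/well) with toxin kept present. Cells were stained 20 min at 4°C with anti-CD25 and anti-CD154. Gating was FSC/SSC, 10,000 events. MFI was normalized to the stimulated untreated control. Duplicates, three donors.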

[13] = biological target: T1, KV1.2; assay: Whole-cell patch-clamp block of KV1.2 current, transiently transfected CHO cells; format: cell-based
How it was run: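 hKV1.2 was expressed transiently in CHO cells, and GFP-positive cells were recorded 24–36 h after transfection. Whole-cell currents were evoked by 15-ms pulses to +50 mV from −120 mV every 15 s at 20–25°C, with leak below 10%, using gravity perfusion. RCF was peak I/I0 at equilibrium block.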

[14] = tested on: IL2R expression in CD4^+ TEM lymphocytes; assay: Expression of IL2R; format: cell-based, human
How it was run: as §2

[15] = biological target: T2, KV1.3; format: cell-based
How it was run: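 PBMCs from healthy donors were cultured 3–6 days in RPMI 1640 with 10% FBS and PHA (2, 5 or 10 µg/ml) to raise KV1.3. Whole-cell currents were evoked by 15-ms pulses to +50 mV from −120 mV every 15 s at 20–25°C, with gravity perfusion. Remaining current fraction was peak I/I0 at equilibrium block. Points (3–5 records each) were Hill-fitted for Kd and H. Perfusion control was 10 mM TEA+; wash-out used toxin-free solution.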

[16] = tested on: CD4^+ TEM lymphocytes; assay: LDH cytotoxicity assay; format: cell-based, human; details: for cytotoxicity (LDH): 24 h culture, 1.5 μM Cm28 or 50 nM rMgTx, quiescent or TCR-activated cells, three independent experiments
How it was run: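 CD4+ TEM cells, unstimulated or anti-CD3-stimulated, were cultured 24 h with or without test peptide. Medium samples were mixed with LDH reaction substrate for 30 min in the dark, then stop solution was added. Activity was taken as A490 minus A680, and percent cytotoxicity was calculated against controls. Spontaneous and maximum controls were sterile water and lysis buffer (45 min, 37°C). Positive control: 50 mM NaN3. Three donors, two technical repeats, mean ± SEM.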

[17] = tested on: KV channels; details: ref Bartok et al., 2014, cited from earlier work
[18] = tested on: CD4^+ TEM lymphocytes; assay: Cell viability, Zombie NIR flow cytometry; format: cell-based, human; details: 24 h culture, 1.5 μM Cm28 or 50 nM rMgTx, quiescent or TCR-activated cells, three independent experiments
[19] = 1.5 µM Cm28, anti-CD3–activated, 24 h
[20] = US + Cm28 (1.5 µM), not exposed to anti-CD3
[21] = 5 nM rMgTx, 30 min pre-incubation, 24 h anti-CD3 stimulation, decreased to

T2 sequence (P22001 whole entry): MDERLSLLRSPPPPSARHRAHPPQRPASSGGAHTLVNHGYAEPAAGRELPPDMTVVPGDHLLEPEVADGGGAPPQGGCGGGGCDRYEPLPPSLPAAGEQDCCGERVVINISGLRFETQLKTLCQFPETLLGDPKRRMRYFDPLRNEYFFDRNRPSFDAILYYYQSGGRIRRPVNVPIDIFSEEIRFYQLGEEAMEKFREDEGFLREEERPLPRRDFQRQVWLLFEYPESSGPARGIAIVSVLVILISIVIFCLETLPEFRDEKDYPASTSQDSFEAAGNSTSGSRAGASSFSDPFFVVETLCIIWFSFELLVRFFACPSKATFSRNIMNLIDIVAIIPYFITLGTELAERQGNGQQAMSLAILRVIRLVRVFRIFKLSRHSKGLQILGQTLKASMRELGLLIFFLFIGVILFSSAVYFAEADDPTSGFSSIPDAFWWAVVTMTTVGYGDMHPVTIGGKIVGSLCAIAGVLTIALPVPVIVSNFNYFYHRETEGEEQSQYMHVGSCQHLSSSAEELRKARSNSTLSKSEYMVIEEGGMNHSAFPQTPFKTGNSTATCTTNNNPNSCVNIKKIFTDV
T1 sequence (P16389 whole entry): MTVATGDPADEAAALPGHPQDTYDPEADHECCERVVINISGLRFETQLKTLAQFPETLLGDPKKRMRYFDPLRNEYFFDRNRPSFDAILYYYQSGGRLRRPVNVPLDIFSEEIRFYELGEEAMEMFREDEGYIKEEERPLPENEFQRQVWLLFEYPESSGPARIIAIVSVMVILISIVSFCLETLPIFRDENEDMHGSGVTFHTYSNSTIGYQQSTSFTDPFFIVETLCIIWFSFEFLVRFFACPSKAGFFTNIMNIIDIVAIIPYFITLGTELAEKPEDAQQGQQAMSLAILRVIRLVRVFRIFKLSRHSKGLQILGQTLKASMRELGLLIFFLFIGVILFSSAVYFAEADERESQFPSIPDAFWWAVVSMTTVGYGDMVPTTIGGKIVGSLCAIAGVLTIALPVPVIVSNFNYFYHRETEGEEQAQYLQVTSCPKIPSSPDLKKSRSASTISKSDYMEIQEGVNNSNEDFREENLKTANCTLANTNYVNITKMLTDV

With CC(C)[C@@H]1NC(=O)[C@@H]2CSSC[C@H](NC(=O)[C@@H](N)CCCCN)C(=O)N[C@@H](CCCNC(=N)N)C(=O)N[C@@H](CCC(=O)O)C(=O)N[C@H]3CSSC[C@H](NC(=O)[C@H](CCCCN)NC(=O)CNC(=O)[C@H](CC(N)=O)NC1=O)C(=O)N[C@@H](C(C)C)C(=O)N[C@H](C(=O)N1CCC[C@H]1C(=O)N[C@@H](C)C(=O)O)CSSC[C@H](NC(=O)[C@H](CO)NC(=O)[C@@H]1CCCN1C(=O)[C@H](CO)NC(=O)[C@H]([C@@H](C)O)NC(=O)[C@H](CC(N)=O)NC(=O)CNC3=O)C(=O)N[C@@H](Cc1ccc(O)cc1)C(=O)N[C@@H](Cc1ccccc1)C(=O)N[C@@H](CO)C(=O)NCC(=O)N[C@@H](CC(N)=O)C(=O)N2 [Cm28] (H-KCRECGNTSPSCYFSGNCVNGKCVCPA-OH; disulfide 2-18, 5-23, 12-25; N-terminus assumed) the “inhibition of NaV1.5” value [1] was “did not inhibit”, the “inhibition of hHV1” value [2] was “did not inhibit” and the koff [3] was 0.0013 s⁻¹. The kon [3] was 1.1e+06 M⁻¹ s⁻¹, the “inhibition of NaV1.4” value [4] was “did not inhibit” and the “shift in G-V curve / activation threshold” value [5] was “did not introduce any substantial shift in the G-V curve of KV1.2”. For the same compound, the “reduction of KV1.1 current” value ([6]; 150 nM Cm28, equilibrium block) was about 27%, the “fold less affinity for KV1.1 (vs KV1.2 and KV1.3)” value ([6]; compared with KV1.2 and KV1.3) was about 400 fold and the “inhibition of KV1.1” value ([6]; text of Discussion, high concentration ∼100× of Kd for KV1.3) was “did not inhibit”. The koff [7] was 0.0028 ± 0.000215 s⁻¹, the kon [7] was 1.3e+06 M⁻¹ s⁻¹ and the “inhibition of KV11.1” value [8] was “did not inhibit”. The “inhibition of KCa1.1” value [9] was “did not inhibit”, the “inhibition of KCa3.1” value [10] was “did not inhibit” and the “inhibition of KV1.5” value [11] was “did not inhibit”. The “CD40L expression in activated cells” value [12, 19] was “strongly inhibited; also recorded: significantly reduced”, the “CD40L expression in unstimulated cells” value [12, 20] was “no change” and the “Hill coefficient (H)” value ([13]; KV1.2, Hill fit of dose-response, n = 3–5) was 1.04. For the same compound, the “recovery from block, % of control current” value ([13]; wash-out with toxin-free solution after 2 nM Cm28, took several minutes) was about 85%, the “IL2R expression in activated cells” value [14, 19] was “strongly inhibited; also recorded: significantly reduced” and the “IL2R expression in unstimulated cells” value [14, 20] was “no change”. For the same compound, the “Hill coefficient (H)” value ([15]; KV1.3, Hill fit of dose-response, n = 3–5) was 0.93, the inhibition at 0.002 µM ([15]; read-out: inhibition of current at block equilibrium) was about 58% and the “time for 90% recovery from block” value ([15]; wash-out with toxin-free solution after 2 nM Cm28) was 10 min. For the same compound, the “cytotoxicity (LDH)” value [16] was under 1%.

In the case of [N-]=[N+]=[N-].[Na+] [NaN3, sodium azide], the “cytotoxicity (LDH), positive control” value ([16]; 50 mM NaN3) is reported as 15%.

In the case of CC[N+](CC)(CC)CC.[Cl-] [TEA^+, reference compound], the “inhibition in peak current, perfusion control” value ([15]; 10 mM TEA^+, KV1.3) is reported as about 50%.

For ChTx [reference compound], the “block of KV1.x channel subtypes” value [17] is listed as “blocks more than one KV1.x channel subtypes with high affinity” and the “inhibition in peak current, perfusion control” value ([13]; 14 nM ChTx, KV1.2) is listed as about 50%.

For “MgTx (TIINVKCTSPKQCLPPCKAQFGQSAGAKCMNGKCKCYPH; UniProt P40755 1-39, looked up)”, the “block of KV1.x channel subtypes” value [17] is given as “blocks more than one KV1.x channel subtypes with high affinity” and the “block of KV1.x channel subtypes” value ([17]; listed as margatoxin) is given as “blocks different KV channels”.

With “rMgTx (TIINVKCTSPKQCLPPCKAQFGQSAGAKCMNGKCKCYPH; ends and bridges not checked; cysteine pairing not given here; UniProt P40755 1-39, looked up) [reference compound]” the viable cells [18] was at least 90%, the “CD40L expression, normalized to stimulated non-treated control” value [12, 21] was about 51% and the “IL2R expression, normalized to stimulated non-treated control” value [14, 21] was about 48%. The “cytotoxicity (LDH)” value [16] was under 2%.
